ChEMBL document CHEMBL1140337, “Synthesis and structure-activity relationships of a new series of retinoid-related biphenyl-4-ylacrylic acids endowed with antiproliferative and proapoptotic activity” (J Med Chem, 2005)

Assays:
[1] = test system: IGROV-1; assay: Concentration of compound required for inhibition of (IGROV-1) human ovarian carcinoma cell growth by 50%; assay type: functional, cell-based
In short: (§1)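 Ovarian carcinoma cells in log-phase growth seeded in duplicate; drug added 24 h after seeding, cells harvested after 72 h of exposure and counted with a cell counter. IC50 = concentration giving 50% fewer cells than untreated control. Where SD is reported, mean of three independent experiments.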

[2] = Effective concentration against retinoic acid receptor alpha in COS-7 cells co-expressing DR5-tk-CAT reporter; value range (5.6-59.1); assay type: cell-based
In short: (§2)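 COS-7 cells transfected with the relevant RAR isoform (alpha, beta or gamma) plus a DR5-tk-CAT reporter. 24 h post-transfection, cells treated 24 h with increasing compound concentrations. CAT activity measured in cell extracts, normalized to a beta-galactosidase transfection control.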

[3] = target: T1, Retinoic acid receptor beta (Homo sapiens, UniProt P10826); assay: Effective concentration against retinoic acid receptor beta in COS-7 cells co-expressing DR5-tk-CAT reporter; value range (7.5-41.1); assay type: cell-based; in short: as §2
T1 sequence (P10826 whole entry): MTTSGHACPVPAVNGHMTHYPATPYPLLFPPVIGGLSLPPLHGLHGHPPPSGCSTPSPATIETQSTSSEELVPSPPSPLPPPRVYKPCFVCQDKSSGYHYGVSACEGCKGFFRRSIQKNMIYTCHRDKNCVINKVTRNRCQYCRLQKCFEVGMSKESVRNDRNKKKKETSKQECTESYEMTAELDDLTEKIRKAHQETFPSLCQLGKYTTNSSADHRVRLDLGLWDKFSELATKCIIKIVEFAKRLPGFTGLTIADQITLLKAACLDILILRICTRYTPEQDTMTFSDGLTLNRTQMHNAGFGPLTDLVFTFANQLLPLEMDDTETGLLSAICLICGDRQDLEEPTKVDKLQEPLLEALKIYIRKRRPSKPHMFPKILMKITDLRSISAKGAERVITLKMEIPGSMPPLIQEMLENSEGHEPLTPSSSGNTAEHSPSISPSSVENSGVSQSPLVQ

[4] = test system: IGROV-1; assay: Percent level of apoptosis induced by 72 hr of exposure with IC80 in (IGROV-1) human ovarian carcinoma cells; assay type: functional
[5] = test system: NB-4; assay: Concentration of compound required for inhibition of (NB4) human promyelocytic leukemia cell growth by 50%; assay type: functional, cell-based
In short: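 Leukemia cells exposed to drug for 24 h; growth inhibition assessed by cell counting at 72 h. IC50 = concentration reducing cell number 50% versus untreated control. Where SD is given, mean of three independent experiments.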

[6] = Concentration of compound required for inhibition of (IGROV-1/Pt1) human cisplatin resistant ovarian carcinoma cell growth by 50%; assay type: functional; in short: as §1
[7] = Effective concentration against retinoic acid receptor gamma in COS-7 cells co-expressing DR5-tk-CAT reporter; value range (0.6-1.5); assay type: cell-based; in short: as §2
[8] = Percent level of apoptosis induced by 72 hr of exposure with IC80 in (IGROV-1/Pt1) human cisplatin resistant ovarian carcinoma cells; assay type: functional
[9] = Effective concentration against retinoic acid receptor alpha in COS-7 cells co-expressing DR5-tk-CAT reporter; value range (0.1-0.4); assay type: cell-based; in short: as §2
[10] = Effective concentration against retinoic acid receptor gamma in COS-7 cells co-expressing DR5-tk-CAT reporter; value range (0.1-0.3); assay type: cell-based; in short: as §2
[11] = target: T1, Retinoic acid receptor beta; assay: Effective concentration against retinoic acid receptor beta in COS-7 cells co-expressing DR5-tk-CAT reporter; value range (0.1-0.3); assay type: cell-based
[12] = Effective concentration against retinoic acid receptor gamma in COS-7 cells co-expressing DR5-tk-CAT reporter; assay type: cell-based; in short: as §2
[13] = Effective concentration against retinoic acid receptor alpha in COS-7 cells co-expressing DR5-tk-CAT reporter; assay type: cell-based; in short: as §2
[14] = target: T1, Retinoic acid receptor beta; assay: Effective concentration against retinoic acid receptor beta in COS-7 cells co-expressing DR5-tk-CAT reporter; assay type: cell-based; in short: as §2
[15] = Effective concentration against retinoic acid receptor alpha in COS-7 cells co-expressing DR5-tk-CAT reporter; value range (13.9-29.7); assay type: cell-based; in short: as §2
[16] = Effective concentration against retinoic acid receptor gamma in COS-7 cells co-expressing DR5-tk-CAT reporter; value range (0.8-2.4); assay type: cell-based; in short: as §2
[17] = target: T1, Retinoic acid receptor beta; assay: Effective concentration against retinoic acid receptor beta in COS-7 cells co-expressing DR5-tk-CAT reporter; value range (6.1-9.8); assay type: cell-based; in short: as §2
[18] = target: T1, Retinoic acid receptor beta; assay: Effective concentration against retinoic acid receptor beta in COS-7 cells co-expressing DR5-tk-CAT reporter; value range (3.9-7.2); assay type: cell-based; in short: as §2
[19] = Effective concentration against retinoic acid receptor alpha in COS-7 cells co-expressing DR5-tk-CAT reporter; value range (4.6-8.9); assay type: cell-based; in short: as §2
[20] = Effective concentration against retinoic acid receptor gamma in COS-7 cells co-expressing DR5-tk-CAT reporter; value range (0.1-0.5); assay type: cell-based; in short: as §2

## Nc1ccccc1NC(=O)/C=C/c1ccc(-c2ccc(O)c(C34CC5CC(CC(C5)C3)C4)c2)cc1
[1]
  IC50: 2.1 µM
[2]
  EC50: 18.2 µM
[3]
  EC50: 17.6 µM
[4]
  Apoptosis: 8%
[5]
  IC50: 1.8 µM
[6]
  IC50: 2 µM
[7]
  EC50: 0.9 µM

## O=C(O)/C=C/c1ccc(-c2ccc(O)c(C34CC5CC(CC(C5)C3)C4)c2)cc1 [ADAROTENE]
[8]
  Apoptosis: 30%
[9]
  EC50: 0.2 µM
[4]
  Apoptosis: 65%
[5]
  IC50: 0.082 µM
[6]
  IC50: 0.4 µM
[10]
  EC50: 0.1 µM
[11]
  EC50: 0.2 µM

## O=C(O)/C(F)=C\c1ccc(-c2ccc(O)c(C34CC5CC(CC(C5)C3)C4)c2)cc1
[1]
  IC50: > 3 µM
[5]
  IC50: 22.4 µM
[6]
  IC50: > 3 µM

## O=C(O)/C=C/c1ccc(-c2ccc(O)c(-c3ccccc3)c2)cc1
[8]
  Apoptosis: 1%
[12]
  EC50: > 100 µM
[13]
  EC50: > 100 µM
[1]
  IC50: 19 µM
[14]
  EC50: > 100 µM
[4]
  Apoptosis: 7%
[5]
  IC50: 45.3 µM
[6]
  IC50: 12.5 µM

## Cc1cc(O)c(C23CC4CC(CC(C4)C2)C3)cc1-c1ccc(/C=C/C(=O)O)cc1
[1]
  IC50: 1.14 µM
[5]
  IC50: 1.7 µM
[6]
  IC50: 2.92 µM

## O=C(O)/C=C/c1ccc2c(ccc3cc(O)c(C45CC6CC(CC(C6)C4)C5)cc32)c1
[1]
  IC50: 2.2 µM
[5]
  IC50: 1.5 µM
[6]
  IC50: 2.1 µM

## N#C/C=C/c1ccc(-c2ccc(O)c(C34CC5CC(CC(C5)C3)C4)c2)cc1
[1]
  IC50: 8.3 µM
[4]
  Apoptosis: 2%
[5]
  IC50: 14.3 µM
[6]
  IC50: 12.7 µM

## O=C(O)/C=C/c1ccc(-c2ccc(O)c(Cl)c2)cc1
[1]
  IC50: 26 µM

## O=C(O)/C=C/c1ccc(-c2ccc(O)cc2)cc1
[8]
  Apoptosis: 1%
[12]
  EC50: > 100 µM
[13]
  EC50: > 100 µM
[1]
  IC50: 89 µM
[14]
  EC50: > 100 µM
[4]
  Apoptosis: 3%
[5]
  IC50: 78.7 µM
[6]
  IC50: 156 µM

## O=C(O)/C=C/c1ccc(-c2ccc(C34CC5CC(CC(C5)C3)C4)c(O)c2)cc1
[1]
  IC50: 6.13 µM
[4]
  Apoptosis: 23%
[5]
  IC50: > 10 µM

## O=Cc1cc(/C=C/C(=O)O)ccc1-c1ccc(O)c(C23CC4CC(CC(C4)C2)C3)c1
[1]
  IC50: 1.28 µM
[4]
  Apoptosis: 44%
[5]
  IC50: 1.05 µM
[6]
  IC50: 2.63 µM

## CC(C)(C)c1cc(-c2ccc(/C=C/C(=O)O)cc2)ccc1O
[1]
  IC50: 30 µM
[5]
  IC50: 42.3 µM
[6]
  IC50: 30 µM

## CC1(c2cc(-c3ccc(/C=C/C(=O)O)cc3)ccc2O)CCCCCCCCCCC1
[1]
  IC50: 3.57 µM

## O=C(O)C1CC1c1ccc(-c2ccc(O)c(C34CC5CC(CC(C5)C3)C4)c2)cc1 (stereo not given)
[1]
  IC50: > 20 µM
[5]
  IC50: 39.4 µM
[6]
  IC50: > 20 µM

## O=C(/C=C/c1ccc(-c2ccc(O)c(C34CC5CC(CC(C5)C3)C4)c2)cc1)Nc1ccc(O)cc1
[1]
  IC50: 6.6 µM
[15]
  EC50: 20.3 µM
[16]
  EC50: 1.4 µM
[4]
  Apoptosis: 2%
[5]
  IC50: 2 µM
[6]
  IC50: 10.5 µM
[17]
  EC50: 7.7 µM

## C/C(=C\C(=O)O)c1ccc(-c2ccc(O)c(C34CC5CC(CC(C5)C3)C4)c2)cc1
[1]
  IC50: 9.97 µM
[4]
  Apoptosis: 26%
[5]
  IC50: 6.7 µM
[6]
  IC50: 16.6 µM

## O=C(O)c1ccc(-c2ccc(O)c(C34CC5CC(CC(C5)C3)C4)c2)cc1
[1]
  IC50: > 3 µM
[5]
  IC50: 35.2 µM
[6]
  IC50: > 3 µM

## CCOP(=O)(/C=C/c1ccc(-c2ccc(O)c(C34CC5CC(CC(C5)C3)C4)c2)cc1)OCC
[1]
  IC50: 19.7 µM
[5]
  IC50: 1.7 µM
[6]
  IC50: > 20 µM

## O=C(O)/C(F)=C/c1ccc(-c2ccc(O)c(C34CC5CC(CC(C5)C3)C4)c2)cc1
[1]
  IC50: 0.37 µM
[5]
  IC50: 0.081 µM
[6]
  IC50: 0.63 µM

## O=C(O)/C=C/c1ccc(-c2cc(O)cc(C34CC5CC(CC(C5)C3)C4)c2)cc1
[1]
  IC50: 1.31 µM
[5]
  IC50: 1.2 µM

## C/C(=C\c1ccc(-c2ccc(O)c(C34CC5CC(CC(C5)C3)C4)c2)cc1)C(=O)O
[1]
  IC50: 7.19 µM
[5]
  IC50: 2.3 µM
[6]
  IC50: 10 µM

## O=C(O)CCc1ccc(-c2ccc(O)c(C34CC5CC(CC(C5)C3)C4)c2)cc1
[1]
  IC50: 48.4 µM
[4]
  Apoptosis: 26%
[5]
  IC50: 63.6 µM
[6]
  IC50: 44.5 µM

## COC(=O)/C=C/c1ccc(-c2ccc(O)c(C34CC5CC(CC(C5)C3)C4)c2)cc1
[1]
  IC50: 0.61 µM
[5]
  IC50: 18.2 µM
[6]
  IC50: 3.5 µM

## O=C(O)/C=C/c1ccc(-c2ccc(O)c(C34CC5CC(CC(C5)C3)C4)c2)cc1F
[1]
  IC50: 0.2 µM
[4]
  Apoptosis: 47%
[5]
  IC50: 0.17 µM
[6]
  IC50: 0.43 µM

## O=C(O)c1ccc2cc(-c3ccc(O)c(C45CC6CC(CC(C6)C4)C5)c3)ccc2c1 [O-DEMETHYLATED ADAPALENE]
[8]
  Apoptosis: 25%
[4]
  Apoptosis: 38%
[5]
  IC50: 0.4 µM
[6]
  IC50: 0.62 µM

## O=C(O)/C=C/c1ccc(-c2ccc(O)c(CC3CCCCC3)c2)cc1
[8]
  Apoptosis: 9%
[18]
  EC50: 5.3 µM
[1]
  IC50: 2.58 µM
[19]
  EC50: 6.4 µM
[4]
  Apoptosis: 25%
[5]
  IC50: 2.2 µM
[20]
  EC50: 0.2 µM
[6]
  IC50: 2.3 µM

## O=C(O)C#Cc1ccc(-c2ccc(O)c(C34CC5CC(CC(C5)C3)C4)c2)cc1
[1]
  IC50: 1.15 µM
[4]
  Apoptosis: 52%
[5]
  IC50: 1.2 µM
[6]
  IC50: 1.52 µM

## OC/C=C/c1ccc(-c2ccc(O)c(C34CC5CC(CC(C5)C3)C4)c2)cc1
[1]
  IC50: 10.8 µM
[5]
  IC50: 9.1 µM
[6]
  IC50: 10.6 µM

## O=C(O)/C=C/c1ccc(-c2ccc(O)c(C34CC5CC(CC(C5)C3)C4)c2)c(Cl)c1
[1]
  IC50: 0.58 µM
[4]
  Apoptosis: 74%
[5]
  IC50: 0.2 µM
[6]
  IC50: 0.73 µM

## O=P(O)(O)/C=C/c1ccc(-c2ccc(O)c(C34CC5CC(CC(C5)C3)C4)c2)cc1
[1]
  IC50: > 20 µM
[5]
  IC50: > 200 µM
[6]
  IC50: > 20 µM
